Assay outcomes as filed in PubChem BioAssay.
Only some compounds are listed: those with a hit (about 4.8% of all), similar ones and a draw of the others.
NF-kB expr up = raises NF-kB expression in human neuronal cells | NF-kB reporter expression; hits give high values | fold change at 12.5 µM | 1.6% of 190,000 active | AID 1239; in the data active means fold change above about 3.3
STAT1 activator = activators of IFN-gamma induced STAT1 signaling; NIH 3T3 STAT1-luciferase reporter, luminescence; 100% = IFN-gamma alone, no compound; activation (% of control), % at 5.5 µM; 2.6% of 200,000 active; AID 932;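 active means activation above the screen-wide mean activation plus 3 SD, cut at about 130% in these data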
FLuc inhib CS = Photinus pyralis luciferase inhibition counter-screen. P08659. 1.5% of 200,000 active. ATPLite firefly luciferase biochemical luminescence, 10 min. inhibition, % at 10 µM;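 active means inhibition above about 50% when tested at 10 µM, limit read from the data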
Target sequence (P08659 whole entry, looked up): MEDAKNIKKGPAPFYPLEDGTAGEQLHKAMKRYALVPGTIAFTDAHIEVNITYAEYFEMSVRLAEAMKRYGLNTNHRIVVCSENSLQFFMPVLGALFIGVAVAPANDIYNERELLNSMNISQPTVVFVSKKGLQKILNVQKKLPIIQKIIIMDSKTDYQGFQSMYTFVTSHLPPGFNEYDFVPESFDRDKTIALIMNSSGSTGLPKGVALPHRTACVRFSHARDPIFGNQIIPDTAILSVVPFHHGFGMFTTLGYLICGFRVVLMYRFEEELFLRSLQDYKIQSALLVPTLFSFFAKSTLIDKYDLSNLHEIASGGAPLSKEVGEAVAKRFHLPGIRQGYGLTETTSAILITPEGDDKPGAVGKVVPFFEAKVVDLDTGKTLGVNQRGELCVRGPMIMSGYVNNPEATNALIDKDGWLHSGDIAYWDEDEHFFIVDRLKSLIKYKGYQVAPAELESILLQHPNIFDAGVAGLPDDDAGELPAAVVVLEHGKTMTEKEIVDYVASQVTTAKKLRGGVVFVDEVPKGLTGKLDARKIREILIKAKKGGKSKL
APP transl inh = APP translation inhibition; inhibition, % at 2 µM; AID 1285; SH-SY5Y APP 5'UTR-luciferase reporter, luminescence; 0.82% of 190,000 active;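 active means inhibition above a set limit, derived from the sample mean plus 3 SD, cut at about 45% in these data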
FLuc stim CS = affects firefly luciferase, flagging false hits in luciferase stimulation screens; activation factor at 10 µM; 200,000 tested, under 10 active; AID 1027; ATPlite luciferase biochemical, luminescence, 10 min; 0 = ATP-free wells, 1 = DMSO control; P08659;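 active means luciferase activation factor, scaled between plate controls, of at least 2 with compound at 10 µM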
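System: Luciferase/luciferin detection reagent, cell-free biochemical luciferase assay | Medium: PBS buffer for ATP | Dosing: Test compounds dosed from 2 mM stocks in 100% DMSO | Timing: 10 min at ambient temperature | Signal: Luminescence measurement of luciferase light output | Evaluation: Luciferase activation, seen as luminescence increase over controls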
APP 5'UTR act = APP 5'UTR luciferase reporter activation | SH-SY5Y APP 5'UTR luciferase reporter, luminescence; zero percent = DMSO vehicle wells | activation, % at 2 µM | 1% of 190,000 active | AID 1276;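 active means activation above a set limit, based on mean plus 3 SD of controls, cut at about 140% in these data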
STAT1 activ conf = confirmation of STAT1 signaling activators; shares compounds with STAT1 activator; activation (% of control), % at 5.7 µM; AID 1262; NIH 3T3 STAT1-luciferase reporter, IFN-gamma potentiation, luminescence; 100% = IFN-gamma EC80 alone, no compound; 97% of 1,200 active;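 active means activation above a set limit carried over from the earlier primary STAT1 screen, cut at about 140% in these data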
NFkB act STAT1ct = activates NF-kappaB, counter-screen to STAT1 activators | shares compounds with STAT1 activator | HEK293T NF-kB luciferase reporter, TNF-alpha stimulated, luminescence; 100% = TNF-alpha with vehicle only | activation (% of control), % at 5.7 µM | AID 1306 | 43% of 1,200 active;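 active means activation above the mean of solvent-only control wells plus 3 SD, set per campaign, cut at about 130% in these data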;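 further: TNF-alpha given at a submaximal dose yielding about 80% of full reporter signal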
STAT3 act STAT1c = human STAT3 activation in STAT1 activator counter-screen; shares compounds with STAT1 activator; 46% of 1,200 active; AID 1316; U3A cells STAT3-luciferase reporter, IL-6, luminescence; cells lack STAT1; 100 = IL-6 alone, no compound effect; activation (% of control), % at 5.7 µM;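 active means activation above the solvent-only control well mean plus 3 SD, set per plate batch, cut at about 110% in these data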;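 further: higher means more STAT3 reporter activation so hits are non-selective activators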
Hits are given with their value; . = inactive; / = not tested or not shown.

SMILES	NF-kB expr up	STAT1 activator	FLuc inhib CS	APP transl inh	FLuc stim CS	APP 5'UTR act	STAT1 activ conf	NFkB act STAT1ct	STAT3 act STAT1c
O=C(c1cc(COc2ccc(F)cc2Cl)on1)N1CCC(c2ccncc2)CC1	.	.	.	.	.	.	/	/	/
Cc1cc(C)cc(NC(=O)c2ccc([N+](=O)[O-])o2)c1	6.07	161.9	.	70.7	.	.	.	.	.
COc1ccc(-c2csc(N3C(=N)SCC3=O)n2)cc1	4.9	164	.	.	.	.	294	.	112
Cc1nn(-c2ccccc2)c(N)c1C(O)(C(F)(F)F)C(F)(F)F	.	.	.	.	.	.	/	/	/
CC(=O)OCC(=O)Nc1ccc(N=Nc2ccccc2)cc1	4.89	162.3	.	.	.	.	189.7	135.0	113.8
CC(C)C(=O)OCC(=O)Nc1ccc(N=Nc2ccccc2)cc1	5.11	151.0	.	.	.	169.7	184.1	140.1	116.9
CC(Cc1cccs1)NC(=O)Nc1ccc([N+](=O)[O-])cc1 (stereo not given)	.	.	.	.	.	.	/	/	/
O=C(Oc1ccc(-c2cnc3ccccc3n2)cc1)c1ccco1	.	155.1	.	.	.	.	189.9	.	.
OCc1cn(-c2ccccc2)nc1-c1cc2ccccc2o1	9.7	167	.	.	.	.	213	139	.
Cc1c(NC(=O)/C=C/c2ccc(S(=O)(=O)N3CCOCC3)cc2)c(=O)n(-c2ccccc2)n1C	.	.	.	.	.	.	/	/	/
CC1CCC/C(=N\NC(=O)c2ccncc2)C1 (stereo not given)	.	.	.	.	.	.	/	/	/
Cn1c(NC2CCCCC2)c(N=O)c(=O)n(C)c1=O	.	.	.	.	.	.	/	/	/
CN(C)c1ccc(/C=N/N2C(=N)N(c3ccccc3)C(=S)C2=Nc2ccccc2)cc1	/	163.2	/	.	/	179.7	184.9	134.2	113.1
CCc1ccc(NC(=O)C(=S)NC2CCCCC2)cc1	.	160	.	.	.	.	200	144	113
Cc1cc(C(=O)CSc2ncccn2)c(C)n1-c1cccc(F)c1	.	172.4	53.8	.	.	162.2	191.3	.	111.5
CCC(=O)Nc1cccc(NC(=S)NC(=O)c2cccc(C)c2)c1	.	.	.	.	.	.	/	/	/
CCC(=O)Nc1cccc(NC(=S)NC(=O)c2cc3ccccc3o2)c1	.	157	.	.	.	153	235	.	111
Cc1sc(NC(=O)c2ccccc2)c(C#N)c1-c1ccccc1	4.9	166	.	.	.	138	200	141	.
CCOC(=O)c1cccc(NC(=O)c2cccnc2)c1	.	.	.	.	.	.	/	/	/
Cc1ccc(/C=c2\sc3n(c2=O)CN(c2ccc(Br)cc2)CN=3)o1	.	.	.	.	.	.	/	/	/
O=C(Nc1cccc(Cl)c1)c1ccc2c(=O)n3c(nc2c1)CCCCC3	.	162.1	.	.	.	202.3	180.5	.	.
Cn1cc(Cl)c(C(=O)Nc2nc3ccc(Cl)cc3s2)n1	.	151	.	.	.	.	171	138	.
Cc1nn(-c2ccccc2)c(Cl)c1/C=N/Nc1ccc(S(=O)(=O)Nc2ccccc2C(=O)O)cc1[N+](=O)[O-]	.	.	.	.	.	.	/	/	/
CC1(C)N=C(N)N=C(N)N1c1ccc(F)cc1F	.	.	.	.	.	.	/	/	/
COc1ccc(-c2cn3cccc(C)c3n2)cc1Br	4.8	172.5	57.1	.	.	137.0	191.2	.	.
CCc1ccc(N(C(=O)c2snc(C(N)=O)c2N)C(C(=O)NCC2CCCO2)c2cccs2)cc1 (stereo not given)	.	.	.	.	.	.	/	/	/
CC(C)C(=O)N1CCN(c2ccc(NC(=O)c3ccc([N+](=O)[O-])o3)cc2Cl)CC1	.	153.4	.	96.1	.	.	.	.	111.0
